From ChEMBL document CHEMBL2176874, “1-(sulfonyl)-5-(arylsulfonyl)indoline as activators of the tumor cell specific M2 isoform of pyruvate kinase” (Bioorg Med Chem Lett, 2012)
Calls of active or inactive are those of the source. No cut-off for these calls is given here.

How the values were obtained:
[1] = biological target: Pyruvate kinase PKM (Homo sapiens) (UniProt P14618); experiment: Activation of human pyruvate kinase M2 using phosphoenolpyruvate as substrate by kinaseGlo assay relative to control
Outline: (§1)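 Cell-free enzymatic pyruvate kinase activity assay. Maximal activation is expressed as the percentage rise in enzyme activity above basal level, with 0% set as enzyme activity without compound.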

[2] = biological target: Pyruvate kinase PKM (Homo sapiens) (UniProt P14618); experiment: Activation of human pyruvate kinase M2 using phosphoenolpyruvate as substrate assessed as concentration required for 50% activation by kinaseGlo assay
[3] = Half life in human liver microsomes at 1 uM by LC-MS/MS analysis
[4] = Efflux ratio of apparent permeability from basal to apical to apical to basal side of human Caco2 cells at 10 uM after 90 mins by LC-MS/MS analysis; settings: Caco-2
[5] = Serum protein binding in human at 1 uM after 5 hrs by LC-MS/MS analysis; type: ADME, cell-free; settings: read-out: PB (converted)
[6] = Apparent permeability from apical to basal side of human Caco2 cells at 10 uM after 90 mins by LC-MS/MS analysis; settings: Caco-2
[7] = Apparent permeability from basal to apical side of human Caco2 cells at 10 uM after 90 mins by LC-MS/MS analysis; settings: Caco-2
hERG (KCNH2) = hERG (KCNH2) (Homo sapiens, UniProt Q12809); experiment: Inhibition of human ERG expressed in CHO cells at 1 uM measured up to 3 mins by whole cell patch clamp assay; type: cell-based; settings: CHO cells expressing human ERG
[8] = biological target: Pyruvate kinase PKLR (Homo sapiens) (UniProt P30613); experiment: Activation of human pyruvate kinase R using phosphoenolpyruvate as substrate by kinaseGlo assay relative to control; outline: as §1
[9] = biological target: Pyruvate kinase PKLR (Homo sapiens) (UniProt P30613); experiment: Activation of human pyruvate kinase L using phosphoenolpyruvate as substrate assessed as concentration required for 50% activation by kinaseGlo assay
[10] = biological target: Pyruvate kinase PKLR (Homo sapiens) (UniProt P30613); experiment: Activation of human pyruvate kinase R using phosphoenolpyruvate as substrate assessed as concentration required for 50% activation by kinaseGlo assay
[11] = biological target: Pyruvate kinase PKLR (Homo sapiens) (UniProt P30613); experiment: Activation of human pyruvate kinase L using phosphoenolpyruvate as substrate by kinaseGlo assay relative to control; outline: as §1
[12] = biological target: Pyruvate kinase PKM (Homo sapiens) (UniProt P14618); experiment: Activation of human pyruvate kinase M1 using phosphoenolpyruvate as substrate by kinaseGlo assay
[13] = biological target: Pyruvate kinase PKM (Homo sapiens) (UniProt P14618); experiment: Activation of human pyruvate kinase M1 using phosphoenolpyruvate as substrate by kinaseGlo assay relative to control; outline: as §1

Pyruvate kinase PKM (Homo sapiens), sequence (P14618 2-531 limits assumed): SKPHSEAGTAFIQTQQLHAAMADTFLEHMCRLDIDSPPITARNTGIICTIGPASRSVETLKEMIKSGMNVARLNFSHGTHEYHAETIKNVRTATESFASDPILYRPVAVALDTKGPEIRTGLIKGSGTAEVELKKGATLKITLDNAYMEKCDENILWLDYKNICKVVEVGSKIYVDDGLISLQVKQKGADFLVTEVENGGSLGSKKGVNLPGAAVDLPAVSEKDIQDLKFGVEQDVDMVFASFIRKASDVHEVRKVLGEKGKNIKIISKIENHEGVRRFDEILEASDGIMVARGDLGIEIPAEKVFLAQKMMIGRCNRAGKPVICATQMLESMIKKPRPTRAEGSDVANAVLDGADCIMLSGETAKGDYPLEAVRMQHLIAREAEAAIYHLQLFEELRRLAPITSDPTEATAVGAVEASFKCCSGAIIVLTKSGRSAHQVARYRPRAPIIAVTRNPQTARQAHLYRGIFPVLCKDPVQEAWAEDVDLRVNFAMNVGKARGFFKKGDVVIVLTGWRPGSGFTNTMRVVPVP
Pyruvate kinase PKLR (Homo sapiens), sequence (P30613 whole entry, looked up): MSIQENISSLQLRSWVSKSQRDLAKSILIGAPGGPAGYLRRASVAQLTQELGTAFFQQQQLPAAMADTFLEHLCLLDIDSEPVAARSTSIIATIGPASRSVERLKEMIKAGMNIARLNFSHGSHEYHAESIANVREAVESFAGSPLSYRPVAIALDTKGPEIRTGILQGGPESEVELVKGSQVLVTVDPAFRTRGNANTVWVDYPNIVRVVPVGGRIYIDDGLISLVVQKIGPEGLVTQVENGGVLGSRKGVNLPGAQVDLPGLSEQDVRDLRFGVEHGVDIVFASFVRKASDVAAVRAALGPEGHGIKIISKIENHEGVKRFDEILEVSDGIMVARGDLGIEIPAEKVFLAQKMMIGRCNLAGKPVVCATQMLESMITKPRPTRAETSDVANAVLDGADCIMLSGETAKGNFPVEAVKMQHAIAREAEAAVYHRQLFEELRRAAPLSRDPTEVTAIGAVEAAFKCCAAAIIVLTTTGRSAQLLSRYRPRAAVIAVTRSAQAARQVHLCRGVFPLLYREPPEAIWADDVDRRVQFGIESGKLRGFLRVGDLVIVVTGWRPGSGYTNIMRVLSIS
hERG (KCNH2), sequence (Q12809 whole entry): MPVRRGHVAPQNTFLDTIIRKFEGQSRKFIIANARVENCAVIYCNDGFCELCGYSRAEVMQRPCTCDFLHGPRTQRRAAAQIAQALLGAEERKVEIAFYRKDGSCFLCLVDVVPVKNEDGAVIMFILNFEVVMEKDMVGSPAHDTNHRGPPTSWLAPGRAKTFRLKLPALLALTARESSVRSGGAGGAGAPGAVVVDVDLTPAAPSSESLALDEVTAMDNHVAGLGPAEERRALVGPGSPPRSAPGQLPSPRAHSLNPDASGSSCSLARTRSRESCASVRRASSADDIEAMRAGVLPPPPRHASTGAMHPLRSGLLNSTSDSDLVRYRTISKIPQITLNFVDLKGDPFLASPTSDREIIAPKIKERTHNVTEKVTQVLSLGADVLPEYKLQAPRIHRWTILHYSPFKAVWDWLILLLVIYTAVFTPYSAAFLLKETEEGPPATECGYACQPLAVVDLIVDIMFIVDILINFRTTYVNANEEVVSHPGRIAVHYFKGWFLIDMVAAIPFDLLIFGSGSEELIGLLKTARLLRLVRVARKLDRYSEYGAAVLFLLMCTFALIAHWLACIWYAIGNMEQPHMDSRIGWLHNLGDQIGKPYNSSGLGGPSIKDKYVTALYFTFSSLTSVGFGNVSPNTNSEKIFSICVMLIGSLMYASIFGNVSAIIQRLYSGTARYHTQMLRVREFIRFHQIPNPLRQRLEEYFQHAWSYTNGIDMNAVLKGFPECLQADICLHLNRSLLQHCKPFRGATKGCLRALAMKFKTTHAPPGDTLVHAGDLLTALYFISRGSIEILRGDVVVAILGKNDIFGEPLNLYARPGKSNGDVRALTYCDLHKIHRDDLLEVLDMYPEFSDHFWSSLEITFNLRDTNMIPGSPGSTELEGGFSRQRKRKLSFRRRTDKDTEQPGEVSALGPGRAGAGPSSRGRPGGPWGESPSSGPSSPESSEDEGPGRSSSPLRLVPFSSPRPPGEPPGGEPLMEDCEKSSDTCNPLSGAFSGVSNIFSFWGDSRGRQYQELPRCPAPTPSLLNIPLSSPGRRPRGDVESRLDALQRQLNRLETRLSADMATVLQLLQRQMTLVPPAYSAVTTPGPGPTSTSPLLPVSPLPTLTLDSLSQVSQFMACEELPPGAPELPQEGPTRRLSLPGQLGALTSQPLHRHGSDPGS

| Compound | max activation [1] | Activity [2] | other results |
| --- | --- | --- | --- |
| CC1Cc2cc(S(=O)(=O)c3ccc4c(c3)OCCO4)ccc2N1S(=O)(=O)c1c(F)cccc1F (racemic) | 168% | 0.5 µM |  |
| CCS(=O)(=O)N1CCc2cc(C(=O)CSc3ccc4c(c3)OCCCO4)ccc21 | 149% | 0.51 µM | half-life at 1 µM ([3]; liver microsomes): 1.4 min |
| COc1cccc(S(=O)(=O)N2c3ccc(S(=O)(=O)c4ccc5c(c4)OCCO5)cc3CC2C)c1 (racemic) | 119% | 0.8 µM |  |
| CCS(=O)(=O)N1CCc2cc(S(=O)(=O)c3ccc4c(c3)OCCO4)ccc21 | 89% | 0.027 µM |  |
| CC1Cc2cc(S(=O)(=O)Nc3ccc4c(c3)OCCO4)ccc2N1S(C)(=O)=O (racemic) | 25.5% | 51 µM |  |
| CC1Cc2cc(NS(=O)(=O)c3ccc4c(c3)OCCO4)ccc2N1S(C)(=O)=O (racemic) | 32.5% | > 100 µM |  |
| CS(=O)(=O)n1ccc2cc(S(=O)(=O)c3ccc4c(c3)OCCO4)ccc21 | 98% | 0.023 µM |  |
| CC1Cc2cc(C(=O)c3ccc4c(c3)OCCO4)ccc2N1S(C)(=O)=O (racemic) |  | inactive |  |
| CC1Cc2cc(S(=O)(=O)c3ccc4c(c3)OCCO4)ccc2N1S(C)(=O)=O (racemic) | 148% | 2 µM | efflux ratio at 1.5 h, 10 µM [4]: 0.59; fraction unbound at 5 h, 1 µM [5]: 0.075; Papp A→B at 1.5 h, 10 µM [6]: 20.4 ×10⁻⁶ cm/s; Papp B→A at 1.5 h, 10 µM [7]: 12.1 ×10⁻⁶ cm/s; half-life at 1 µM ([3]; liver microsomes): 31.5 min |
| CS(=O)(=O)N1CCCc2cc(S(=O)(=O)c3ccc4c(c3)OCCO4)ccc21 | 152% | 2.3 µM |  |
| Cc1cn(S(C)(=O)=O)c2ccc(S(=O)(=O)c3ccc4c(c3)OCCO4)cc12 | 154% | 2.72 µM |  |
| CCS(=O)(=O)N1CCc2cc(C(=O)CSc3ccc(F)cc3F)ccc21 | 171% | 4.1 µM |  |
| O=P(O)(O)OC[C@H]1O[C@@](O)(COP(=O)(O)O)[C@@H](O)[C@@H]1O | 148% | 0.08 µM |  |
| O=S(=O)(c1ccc2c(c1)CCN2S(=O)(=O)C1CC1)c1ccc2c(c1)OCCO2 | 105% | 0.017 µM |  |
| CS(=O)(=O)Nc1ccc(C(=O)CSc2ccc3c(c2)OCCO3)cc1 | 140% | 2.5 µM | half-life at 1 µM ([3]; microsomes): 3.3 min |
| CCS(=O)(=O)N1Cc2ccc(S(=O)(=O)c3ccc4c(c3)OCCO4)cc2C1 | 35% | 0.02 µM |  |

| Compound | max activation [1] | Activity [2] | other results |
| --- | --- | --- | --- |
| CC(C)CS(=O)(=O)N1Cc2ccc(S(=O)(=O)c3ccc4c(c3)OCCO4)cc2C1 | 91.5% | 0.189 µM |  |
| CC1Cc2cc(S(=O)(=O)c3ccc4c(c3)OCCO4)ccc2N1S(=O)(=O)c1ccccc1 (racemic) | 134% | 0.6 µM |  |
| CCN(c1ccc(S(=O)(=O)c2ccc3c(c2)OCCO3)cc1)S(C)(=O)=O | 100% | 41 µM |  |
| CC1Cc2cc(C(=O)CSc3ccc4c(c3)OCCO4)ccc2N1S(C)(=O)=O (racemic) | 164% | 0.55 µM | half-life at 1 µM ([3]; liver microsomes): 3.4 min |
| O=S(=O)(c1ccc2c(c1)CN(S(=O)(=O)c1ccccc1)C2)c1ccc2c(c1)OCCO2 | 140% | 0.061 µM |  |
| CCN(c1ccc(S(=O)(=O)c2ccc3c(c2)OCCO3)c(C)c1)S(C)(=O)=O | 160% | 2.7 µM |  |
| O=S(=O)(c1ccc2c(c1)CCN2S(=O)(=O)c1cccc(F)c1)c1ccc2c(c1)OCCO2 | 87% | 0.03 µM |  |
| CS(=O)(=O)N1Cc2ccc(S(=O)(=O)c3ccc4c(c3)OCCO4)cc2C1 | 125% | 0.017 µM | efflux ratio at 1.5 h, 10 µM [4]: 1.06; fraction unbound at 5 h, 1 µM [5]: 0.091; Papp A→B at 1.5 h, 10 µM [6]: 30.4 ×10⁻⁶ cm/s; inhibition at 0.05 h, 1 µM (hERG (KCNH2)): 7.3%; Papp B→A at 1.5 h, 10 µM [7]: 32.4 ×10⁻⁶ cm/s; half-life at 1 µM ([3]; liver microsomes): > 45 min |
| CC1Cc2cc(S(=O)(=O)c3ccc4c(c3)OCCO4)ccc2N1S(=O)(=O)Cc1ccccc1 (racemic) | 111% | 1.6 µM |  |
| CCS(=O)(=O)N1CCc2cc(C(=O)CSc3cccc(OC)c3)ccc21 | 110% | 2.4 µM |  |
| CC1Cc2cc(S(=O)(=O)c3ccc4c(c3)OCCO4)ccc2N1S(=O)(=O)c1ccc(F)cc1 (racemic) | 159% | 0.6 µM |  |
| CS(=O)(=O)N1CCc2c1cc(F)c(S(=O)(=O)c1ccc3c(c1)OCCO3)c2F | 78% | 0.079 µM |  |
| CS(=O)(=O)N1CCCc2cc(C(=O)CSc3ccc4c(c3)OCCO4)ccc21 | 107% | 1.3 µM |  |
| CS(=O)(=O)N1CCc2cc(S(=O)(=O)c3ccc4c(c3)OCCO4)ccc21 | 106% | 0.045 µM | max activation [8]: 34%; efflux ratio at 1.5 h, 10 µM [4]: 1.14; fraction unbound at 5 h, 1 µM [5]: 0.059; Activity [9]: > 100 µM; Activity [10]: > 100 µM; max activation [11]: 33%; Papp A→B at 1.5 h, 10 µM [6]: 37.5 ×10⁻⁶ cm/s; Activity [12]: inactive; max activation [13]: inactive; inhibition at 0.05 h, 1 µM (hERG (KCNH2)): 9%; Papp B→A at 1.5 h, 10 µM [7]: 43 ×10⁻⁶ cm/s; half-life at 1 µM ([3]; microsomes): 26 min |
| CC(C)N(c1ccc(S(=O)(=O)c2ccc3c(c2)OCCO3)cc1)S(C)(=O)=O | 194% | 2.8 µM |  |
| O=S(=O)(c1ccc2c(c1)CCN2S(=O)(=O)c1ccccc1)c1ccc2c(c1)OCCO2 | 122% | 0.093 µM |  |
